Data published in publication PMC9293670 (Acta Pharmaceutica Sinica. B, 2022).

Key:
PDE8A1 (480–820) = PDE8A1 (480–820) (Homo sapiens, UniProt O60658); test: PDE8A inhibition, 3H-cAMP radiometric enzyme assay; format: biochemical
How it was run: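 Recombinant PDE8A1 (480–820) was expressed in E. coli BL21 (DE3), denatured in guanidine, refolded, and purified on Ni-NTA, hydroxyapatite, Q-Sepharose and gel filtration. ³H-cAMP (~20,000 cpm/assay) was reacted in Tris-HCl 20 mmol/L pH 7.5, MnCl₂ 10 mmol/L and DTT 1 mmol/L at 25 °C for 15 min. Reactions were stopped with ZnSO₄ then Ba(OH)₂, and supernatant ³H-cAMP was scintillation-counted. IC50 came from nonlinear regression over ≥8 concentrations, with each test run ≥3 times.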

[1] = Metabolic stability in rat liver microsomes; format: in vitro ADME

Chain of PDE8A1 (480–820) (O60658 480-820): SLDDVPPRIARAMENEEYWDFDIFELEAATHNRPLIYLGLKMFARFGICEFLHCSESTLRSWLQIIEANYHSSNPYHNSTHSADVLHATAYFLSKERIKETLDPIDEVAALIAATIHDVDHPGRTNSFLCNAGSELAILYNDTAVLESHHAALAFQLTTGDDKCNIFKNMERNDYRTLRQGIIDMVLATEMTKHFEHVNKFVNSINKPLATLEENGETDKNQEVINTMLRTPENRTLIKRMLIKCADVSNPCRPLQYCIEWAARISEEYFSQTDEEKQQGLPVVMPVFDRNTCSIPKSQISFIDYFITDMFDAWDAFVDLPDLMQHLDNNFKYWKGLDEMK

| SMILES | IC50 (PDE8A1 (480–820)) | half-life [1] |
| --- | --- | --- |
| CCOc1cc(Cn2cnc3c(N)nc(Cl)nc32)cc(OCC(F)F)c1 [Compound 14] | 593 ± 69 nM | – |
| Nc1nc(Cl)nc2c1ncn2Cc1cc(OCC(F)F)cc(OC2CCC2)c1 [Compound 18] | 20 ± 2 nM | – |
| Nc1nc(Cl)nc2c1ncn2Cc1cc(OCC(F)F)cc(OCC2CC2)c1 [Compound 19] | 40 ± 1 nM | – |
| COCCOc1cc(Cn2cnc3c(N)nc(Cl)nc32)cc(OCC(F)F)c1 [Compound 20] | 52 ± 5 nM | – |
| Nc1nc(Cl)nc2c1ncn2Cc1cc(OCc2ccccc2)cc(OCC(F)F)c1 [Compound 21] | 597 ± 61 nM | – |
| Nc1nc(Cl)nc2c1ncn2Cc1cc(OCC(F)F)cc(-c2ccncc2)c1 [Compound 22] | 3.1 ± 0.2 nM | 8 min |
| Nc1nc(Cl)nc2c1ncn2Cc1cc(OCC(F)F)cc(-c2cccnc2)c1 [Compound 23] | 4.8 ± 0.3 nM | 39 min |
| Nc1nc(Cl)nc2c1ncn2Cc1cc(OCC(F)F)cc(-c2ccco2)c1 [Compound 25] | 13 ± 2 nM | – |

The remaining lines, values ahead:

| IC50 (PDE8A1 (480–820)) | half-life [1] | SMILES |
| --- | --- | --- |
| 51 ± 3 nM | – | Nc1nc(Cl)nc2c1ncn2Cc1cc(F)cc(OCC(F)F)c1 [Compound 11] |
| 193 ± 17 nM | – | Nc1nc(Cl)nc2c1ncn2Cc1cc(O)cc(OCC(F)F)c1 [Compound 12] |
| 591 ± 11 nM | – | COc1cc(Cn2cnc3c(N)nc(Cl)nc32)cc(OCC(F)F)c1 [Compound 13] |
| 4.6 ± 0.6 nM | 6 min | CC(C)c1cc(Cn2cnc3c(N)nc(Cl)nc32)cc(OCC(F)F)c1 [Compound 16] |
| 5 ± 0.3 nM | 16 min | CC(C)Oc1cc(Cn2cnc3c(N)nc(Cl)nc32)cc(OCC(F)F)c1 [Compound 17] |
